Test results taken from ChEMBL document CHEMBL1155638, “Anti-AIDS agents 38. Anti-HIV activity of 3-O-acyl ursolic acid derivatives” (J Nat Prod, 2000).

How the values were obtained:
[1] = Therapeutic index, IC50 for human T-lymphoid H9 cells to EC50 for HIV1 3B isolate; type: cell-based; conditions: read-out: Ratio IC50/EC50
Procedure, shortened: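 Ratio of IC50 (Coulter count, mock-infected H9 cells, 4 days) to EC50 (p24 ELISA, HIV-1 IIIB-infected H9 cells, 4 days), both determined in parallel within the same assay.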

H9 (human) = test: Cytotoxicity against human H9 cells assessed as growth inhibition after 4 days
[2] = test system: Human immunodeficiency virus 1; test: Antiviral activity against HIV1 replication in human H9 cells; conditions: for EC50: Homo sapiens, H9; for Activity: human, h9

EC50 [2] [µM] | Activity [2] | SMILES | selectivity ratio [1] | IC50 (H9 (human); H9, 96 h) [µM] | IC50 (H9 (human); h9) [µM]
– | – | CC1(C)CC[C@]2(C(=O)O)CC[C@]3(C)C(=CC[C@@H]4[C@@]5(C)CC[C@H](OC(=O)CC(C)(C)C(=O)O)C(C)(C)[C@@H]5CC[C@]43C)[C@@H]2C1 | 22300 | – | –
2.1 | – | C[C@H]1[C@H](C)CC[C@]2(C(=O)O)CC[C@]3(C)C(=CC[C@@H]4[C@@]5(C)CC[C@H](OC(=O)CC(C)(C)C(=O)O)C(C)(C)[C@@H]5CC[C@]43C)[C@H]12 | 23.6 | 49.5 | –
– | Not Active | C[C@H]1[C@H](C)CC[C@]2(C(=O)O)CC[C@]3(C)C(=CC[C@@H]4[C@@]5(C)CC[C@H](OC(=O)CC(C)(C)CC(=O)O)C(C)(C)[C@@H]5CC[C@]43C)[C@H]12 | – | 7 | –
0.31 | – | C[C@H]1[C@H](C)CC[C@]2(C(=O)O)CC[C@]3(C)C(=CC[C@@H]4[C@@]5(C)CC[C@H](OC(=O)COCC(=O)O)C(C)(C)[C@@H]5CC[C@]43C)[C@H]12 | 156 | 48.2 | –
– | Not Active | C[C@H]1[C@H](C)CC[C@]2(C(=O)O)CC[C@]3(C)C(=CC[C@@H]4[C@@]5(C)CC[C@H](OC(=O)C(C)(C)CC(=O)O)C(C)(C)[C@@H]5CC[C@]43C)[C@H]12 | – | 30.7 | –
– | Not Active | CC(C)CC(=O)O[C@H]1CC[C@]2(C)[C@H]3CC=C4[C@@H]5[C@@H](C)[C@H](C)CC[C@]5(C(=O)O)CC[C@@]4(C)[C@]3(C)CC[C@H]2C1(C)C | – | > 18.5 | –
– | Not Active | C[C@H]1[C@H](C)CC[C@]2(C(=O)O)CC[C@]3(C)C(=CC[C@@H]4[C@@]5(C)CC[C@H](OC(=O)CC(C)(C)C)C(C)(C)[C@@H]5CC[C@]43C)[C@H]12 | – | > 18 | –
15.3 | – | C[C@H]1[C@H](C)CC[C@]2(C(=O)O)CC[C@]3(C)C(=CC[C@@H]4[C@@]5(C)CC[C@H](OC(=O)CCC(=O)O)C(C)(C)[C@@H]5CC[C@]43C)[C@H]12 | 2.9 | 44.9 | –
6.4 | – | C[C@H]1[C@H](C)CC[C@]2(C(=O)O)CC[C@]3(C)C(=CC[C@@H]4[C@@]5(C)CC[C@H](OC(=O)CCCC(=O)O)C(C)(C)[C@@H]5CC[C@]43C)[C@H]12 | 4.8 | 30.7 | –
– | – | C[C@H]1[C@H](C)CC[C@]2(C(=O)O)CC[C@]3(C)C(=CC[C@@H]4[C@@]5(C)CC[C@H](O)C(C)(C)[C@@H]5CC[C@]43C)[C@H]12 | – | – | 1.8
– | – | C=C(C)[C@@H]1CC[C@]2(C(=O)O)CC[C@]3(C)[C@H](CC[C@@H]4[C@@]5(C)CC[C@H](O)C(C)(C)[C@@H]5CC[C@]43C)[C@@H]12 [BETULINIC ACID] | 9.2 | 12.9 | –
< 0.00035 | – | C=C(C)[C@@H]1CC[C@]2(C(=O)O)CC[C@]3(C)[C@H](CC[C@@H]4[C@@]5(C)CC[C@H](OC(=O)CC(C)(C)C(=O)O)C(C)(C)[C@@H]5CC[C@]43C)[C@@H]12 [BEVIRIMAT] | > 20000 | 7 | –
– | – | CC1(C)CC[C@]2(C(=O)O)CC[C@]3(C)C(=CC[C@@H]4[C@@]5(C)CC[C@H](O)C(C)(C)[C@@H]5CC[C@]43C)[C@@H]2C1 [OLEANOLIC_ACID] | 12.9 | – | –
3 | – | C[C@@H]1CC[C@]2(C(=O)O)CC[C@]3(C)C(=CC[C@@H]4[C@@]5(C)CC[C@H](O)C(C)(C)[C@@H]5CC[C@]43C)[C@@H]2[C@]1(C)O [POMOLIC ACID] | 16.3 | – | –
